According to ChEMBL document CHEMBL1687753, “Mitochondrial DNA depletion and respiratory chain activity in primary human subcutaneous adipocytes treated with nucleoside analogue reverse transcriptase inhibitors” (Antimicrob Agents Chemother, 2010):
The source made the active and inactive calls. The rule behind the calls is not given here.

How the values were obtained:
[1] = Toxicity in human subcutaneous preadipocytes assessed as decrease of adiponectin expression at 3 uM after 30 days by ELISA; assay type: cell-based; conditions: 720 h
Summary of the method: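 Adiponectin secreted into the medium over days 25 to 30 of drug exposure in differentiating preadipocytes was measured by sandwich ELISA of culture supernatant. Three independent experiments.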

[2] = Toxicity in fully differentiated human subcutaneous preadipocytes assessed as cell death at 3 uM after 30 days using […] by conventional fluorescence microscopy; conditions: 720 h
Summary of the method: (§1)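 Trypan blue exclusion counted by microscopy at each medium change every fifth day during 30 days of drug exposure in differentiating pooled preadipocytes. Final viability was calculated by excluding the cumulative percentage of dead cells. Five independent experiments.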

Homo sapiens [3] = test: Inhibition of electron transport protein complex 2/3 in human subcutaneous preadipocytes at 3 uM after 30 to 60 days by photometric analysis; assay type: cell-based
Summary of the method: (§2)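 Pooled primary human abdominal subcutaneous preadipocytes induced to differentiate with drug (DMSO vehicle, ≤0.1%) added at day 0 and kept to day 30 or 60. Cells sonicated twice for 10 s; substrates added to lysates and conversion by complexes I+III, II+III, IV, V and citrate synthase read photometrically at 37°C. Three independent experiments.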

Homo sapiens [4] = test: Inhibition of electron transport protein complex 4 in human subcutaneous preadipocytes at 3 uM after 30 to 60 days by photometric analysis; assay type: cell-based; summary of the method: as §2
[5] = Toxicity in human subcutaneous preadipocytes assessed as acquisition of adipocyte shape at 3 uM after 30 days using oil red O fluorescence staining by conventional fluorescence microscopy; assay type: cell-based; conditions: 720 h
Summary of the method: (§3)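 On day 30 of differentiation with drug present from day 0, cells were fixed in 10% formalin and stained with 0.21% oil red O. Staining was viewed by fluorescence and light microscopy. For quantification, dye was extracted with isopropanol and read at 495 nm, also adjusted for viable cell number. Five independent experiments.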

Homo sapiens [6] = test: Inhibition of citrate synthase in human subcutaneous preadipocytes at 3 uM after 30 to 60 days by photometric analysis; assay type: cell-based; summary of the method: as §2
[7] = Toxicity in human subcutaneous preadipocytes assessed as decrease of PPARgamma expression at 0.1 uM after 18 days by RT-PCR analysis; assay type: cell-based; conditions: 432 h
Summary of the method: (§4)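 Differentiating preadipocytes were harvested at day 18. RNA from three plates was pooled and reverse transcribed, and qRT-PCR was run with 42 cycles of 94/55/72°C. Values were normalized to transferrin receptor or beta-actin by standard curve. Triplicates from three independent experiments.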

Homo sapiens [8] = test: Inhibition of electron transport protein complex 1/3 in human subcutaneous preadipocytes at 3 uM after 30 to 60 days by photometric analysis; assay type: cell-based; summary of the method: as §2
[9] = Toxicity in human subcutaneous preadipocytes assessed as decrease of cell cultures at 3 uM after 30 days using oil red O fluorescence staining by conventional fluorescence microscopy; assay type: cell-based; conditions: 720 h; summary of the method: as §3
Homo sapiens [10] = test: Inhibition of electron transport protein complex 5 in human subcutaneous preadipocytes at 3 uM after 30 to 60 days by photometric analysis; assay type: cell-based; summary of the method: as §2
[11] = Toxicity in human subcutaneous preadipocytes assessed as cell death at 3 uM after 30 days using […]; assay type: cell-based; conditions: 720 h; summary of the method: as §1
[12] = Toxicity in human subcutaneous preadipocytes assessed as decrease of mitochondrial DNA copy number per cell at 3 uM after 60 days by RT-PCR analysis; assay type: cell-based; parameters: scale not given: the % may be the effect or the level left; conditions: 1440 h
Summary of the method: (§5)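 mtDNA content of differentiated preadipocytes at day 30 or 60 of drug exposure was measured by real-time quantitative PCR with human-specific primers. Absolute copy numbers came from serial dilutions of plasmid standards. Three independent experiments.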

[13] = Toxicity in human subcutaneous preadipocytes assessed as effect on mitochondrial mass at 3 uM after 30 days using […] by flow cytometry analysis; assay type: cell-based; conditions: 720 h
[14] = Toxicity in human subcutaneous preadipocytes assessed as decrease of mitochondrial DNA abundance at 3 uM after 60 days by RT-PCR analysis; assay type: cell-based; conditions: 1440 h; summary of the method: as §5
[15] = Toxicity in human subcutaneous preadipocytes assessed as triacylglyceride droplets at 3 uM after 30 days using oil red O fluorescence staining by conventional fluorescence microscopy; assay type: cell-based; conditions: 720 h
Summary of the method: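 Preadipocytes were differentiated with a hormone cocktail (IBMX for the first 7 days, dexamethasone, insulin, indomethacin; high-glucose DMEM for days 0–18), with drug or vehicle present from day 0 to day 30. Cells were fixed in 10% formalin, stained with 0.21% oil red O in 60% isopropanol, and imaged by fluorescence microscopy. Quantification was by isopropanol extraction at 495 nm, optionally adjusted for viable cells.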

[16] = Toxicity in human subcutaneous preadipocytes assessed as decrease of C/EBPalpha expression at 0.1 uM after 18 days by RT-PCR analysis; assay type: cell-based; conditions: 432 h; summary of the method: as §4
[17] = Toxicity in human subcutaneous preadipocytes assessed as decrease of insulin-sensitizing adipokine expression at 3 uM after 30 days by RT-PCR analysis; assay type: cell-based; conditions: 720 h
Summary of the method: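 Adiponectin mRNA at day 30 was measured by qRT-PCR normalized to transferrin receptor or beta-actin, using pooled RNA and cDNA. Triplicates from three independent experiments.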

[18] = Toxicity in human subcutaneous preadipocytes assessed as decrease of C/EBPalpha expression at 3 uM after 18 days by RT-PCR analysis; assay type: cell-based; conditions: 432 h; summary of the method: as §4
[19] = Toxicity in human subcutaneous preadipocytes assessed as decrease of PPARgamma expression at 3 uM after 18 days by RT-PCR analysis; assay type: cell-based; conditions: 432 h; summary of the method: as §4
[20] = Toxicity in human subcutaneous preadipocytes assessed as decrease of mitochondrial DNA abundance at 3 uM after 30 days by RT-PCR analysis; assay type: cell-based; conditions: 720 h; summary of the method: as §5
[21] = Toxicity in human subcutaneous preadipocytes assessed as decrease of cell viability measured every 5 days at 3 uM after 30 days using […]; assay type: cell-based; conditions: 720 h; summary of the method: as §1
[22] = Toxicity in human subcutaneous preadipocytes assessed as effect on mitochondrial membrane potential at 3 uM after 30 days using JC-1 red/green fluorescence dye by flow cytometry analysis; assay type: cell-based; conditions: 720 h
Summary of the method: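 Pooled primary human subcutaneous preadipocytes (passage ≤4) were differentiated with drug or DMSO vehicle from day 0 and cultured 30 days. Staining with the JC-1 kit was followed by flow cytometry, and the JC-1 red/green fluorescence intensity ratio was used as the membrane potential read-out. CCCP served as the depolarization control. Three independent experiments, means ± SEM.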

SMILES: Cc1cn([C@H]2C=C[C@@H](CO)O2)c(=O)[nH]c1=O [STAVUDINE]
- Activity [1]: Non-toxic
- Activity [2]: Toxic
- inhibition (Homo sapiens [3]): inactive
- inhibition (Homo sapiens [4]): inactive
- Activity [5]: Non-toxic
- inhibition (Homo sapiens [6]): inactive
- Activity [7]: Non-toxic
- inhibition (Homo sapiens [8]): inactive
- Activity [9]: Toxic
- inhibition (Homo sapiens [10]): inactive
- Activity [11]: Toxic
- Activity [12]: 50%
- Activity [13]: Non-toxic
- Activity [14]: Toxic
- Activity [15]: Non-toxic
- Activity [16]: Non-toxic
- Activity [17]: Non-toxic
- Activity [18]: Non-toxic
- Activity [19]: Non-toxic
- Activity [20]: Toxic
- Activity [21]: Toxic
- Activity [22]: Non-toxic
